# Data: ChEMBL document CHEMBL1149502, “Conjugated indole-imidazole derivatives displaying cytotoxicity against multidrug resistant cancer cell lines” (Bioorg Med Chem Lett, 2006)
# Columns and labels:
# Format in all cases: functional, cell-based
# [1] = tested on: HL-60; assay: Cytotoxicity against human HL60/TX1000 cell line by MTS assay
# Procedure, shortened: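 HL-60/TX1000 is a subline isolated in vitro by subculturing HL-60 in rising Taxol concentrations. It overexpresses MDR1 mRNA and P-glycoprotein (Western blot, anti-P-gp immunofluorescence). Cells were grown in RPMI1640 with 10% FC, penicillin, streptomycin and L-glutamine, split every third day and set at 2· 10⁵ cells/mL the day before. Compound was a 1 mM DMSO stock diluted into medium, read by MTS.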
# [2] = tested on: P388; assay: Cytotoxicity against murine P388 cell line by MTS assay; conditions: Mus musculus
# Procedure, shortened: (§1)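 Cells kept in RPMI1640 with 10% FC, 100 U/mL penicillin, streptomycin and […] L-glutamine. Split every third day and diluted to 2· 10⁵ cells/mL one day before testing, so exponentially growing cultures were used. Compound stock was 1 mM in DMSO, diluted straight into the medium to final concentrations. Viability was read by MTS.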
# [3] = tested on: MDA-MB-435; assay: Cytotoxicity against human MDA435 cell line by MTS assay; procedure, shortened: as §1
# [4] = tested on: HL-60; assay: Cytotoxicity against human HL60 cell line by MTS assay; procedure, shortened: as §1
# [5] = tested on: DU-145; assay: Cytotoxicity against human DU145 cell line by MTS assay; procedure, shortened: as §1
# [6] = tested on: MES-SA; assay: Cytotoxicity against human MES-SA cell line by MTS assay; procedure, shortened: as §1
# [7] = tested on: MES-SA/Dx5; assay: Cytotoxicity against human MES-SA/DX5 cell line by MTS assay; procedure, shortened: as §1
Structure (SMILES),IC50 [1],other results
O=C(c1ncc[nH]1)c1cn(Cc2ccc(Cl)cc2)c2ccccc12,10000 nM,
COC(=O)c1c[nH]c(C(=O)c2cn(Cc3ccc(Cl)cc3)c3ccccc23)n1,500 nM,
CCNC(=O)c1c[nH]c(C(=O)c2cn(Cc3ccc(Cl)cc3)c3ccccc23)n1,5000 nM,
O=C(c1nc2cc[nH]cc-2n1)c1cn(Cc2ccc(Cl)cc2)c2ccccc12,50 nM,IC50 [2]: 50 nM; IC50 [3]: 50 nM; IC50 [4]: 50 nM; IC50 [5]: 50 nM; IC50 [6]: 10 nM; IC50 [7]: 50 nM
O=C(c1nc(CO)c[nH]1)c1cn(Cc2ccc(Cl)cc2)c2ccccc12,5000 nM,
CCC(=O)c1c[nH]c(C(=O)c2cn(Cc3ccc(Cl)cc3)c3ccccc23)n1,500 nM,
O=C(c1nc(C(O)c2cccnc2)c[nH]1)c1cn(Cc2ccc(Cl)cc2)c2ccccc12 (stereo unspecified),10000 nM,
O=C(O)c1c[nH]c(C(=O)c2cn(Cc3ccc(Cl)cc3)c3ccccc23)n1,10000 nM,
Cn1c(C(=O)c2cn(Cc3ccc(Cl)cc3)c3ccccc23)nc2cnccc21,10000 nM,
O=C(c1nc(-c2ccccn2)c[nH]1)c1cn(Cc2ccc(Cl)cc2)c2ccccc12,500 nM,
O=C(c1nc2ccc[nH]c-2n1)c1cn(Cc2ccc(Cl)cc2)c2ccccc12,10000 nM,
O=C(c1cccnc1)c1c[nH]c(C(=O)c2cn(Cc3ccc(Cl)cc3)c3ccccc23)n1,500 nM,
CC(=O)O[C@H]1C(=O)[C@@]2(C)[C@H]([C@H](OC(=O)c3ccccc3)[C@]3(O)C[C@H](OC(=O)[C@H](O)[C@@H](NC(=O)c4ccccc4)c4ccccc4)C(C)=C1C3(C)C)[C@]1(OC(C)=O)CO[C@@H]1C[C@@H]2O [PACLITAXEL],,IC50 [3]: 5 nM; IC50 [6]: 5 nM; IC50 [7]: 5000 nM
